Data taken from ChEMBL document CHEMBL4627393, “Discovery of Potent, Selective, and State-Dependent NaV1.7 Inhibitors with Robust Oral Efficacy in Pain Models: Structure-Activity Relationship and Optimization of Chroman and Indane Aryl Sulfonamides” (J Med Chem, 2020).

Legend:
[1] = Apparent permeability across apical to basolateral side in human Caco2 cells; assay type: ADME, cell-based; settings: Caco-2
[2] = Cmax in Sprague-Dawley rat at 10 mg/kg, po measured upto 24 hrs by LC/MS-MS analysis; assay type: ADME, organism-based; design: dose 10 mg/kg, route oral; settings: in vivo
[3] = Metabolic stability in monkey liver microsomes assessed as metabolic rate at 1 uM preincubated for 5 mins followed by NADPH addition and measured up to 30 mins by LC/MS-MS analysis; assay type: ADME, Macaca mulatta, Microsome; settings: rhesus monkey, 0.5 h
[4] = Lipophilicity, log D of the compound; assay type: physicochemical; settings: octanol/water
[5] = Metabolic stability in mouse liver microsomes assessed as metabolic rate at 1 uM preincubated for 5 mins followed by NADPH addition and measured up to 30 mins by LC/MS-MS analysis; assay type: ADME, Microsome; settings: 0.5 h
[6] = Drug concentration in brain of formalin-induced C57BL/6 mouse model of nociceptive pain at 30 mg/kg, […]; assay type: ADME, organism-based; settings: po
[7] = Half life in BALB/c mouse at 1 mg/kg, iv measured upto 24 hrs by LC/MS-MS analysis; assay type: ADME, organism-based; settings: in vivo
[8] = Cmax in male cynomolgus monkey at 150 mg/kg, po; assay type: ADME, organism-based, Macaca fascicularis; design: dose 150 mg/kg, route oral; settings: in vivo
[9] = Cmax in Sprague-Dawley rat at 1 mg/kg, iv measured upto 24 hrs by LC/MS-MS analysis; assay type: ADME, organism-based; design: dose 1 mg/kg, route intravenous; settings: in vivo
[10] = AUClast in Sprague-Dawley rat at 10 mg/kg, po measured upto 24 hrs by LC/MS-MS analysis; assay type: ADME, organism-based; design: time < 24 hr, dose 10 mg/kg, route oral; settings: in vivo
[11] = Half life in Sprague-Dawley rat at 1 mg/kg, iv measured upto 24 hrs by LC/MS-MS analysis; assay type: ADME, organism-based; settings: in vivo
[12] = Clearance in BALB/c mouse at 1 mg/kg, iv measured upto 24 hrs by LC/MS-MS analysis; assay type: ADME, organism-based; settings: in vivo
[13] = AUClast in BALB/c mouse at 10 mg/kg, po measured upto 24 hrs by LC/MS-MS analysis; assay type: ADME, organism-based; design: dose 10 mg/kg, time < 24 hr, route oral; settings: in vivo
[14] = Cmax in female cynomolgus monkey at 150 mg/kg, po; assay type: ADME, organism-based, Macaca fascicularis; design: dose 150 mg/kg, route oral; settings: in vivo
[15] = Tmax in male cynomolgus monkey at 150 mg/kg, po; assay type: ADME, organism-based, Macaca fascicularis; settings: in vivo
Method in brief: (§1)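 Cynomolgus monkeys, 3 male and 3 female, were given a single oral gavage dose of 150 mg/kg. Animals were watched for emesis. Tmax was recorded separately for males and females.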

[16] = Tmax in female cynomolgus monkey at 150 mg/kg, po; assay type: ADME, organism-based, Macaca fascicularis; settings: in vivo; method in brief: as §1
[17] = AUClast in female cynomolgus monkey at 150 mg/kg, po; assay type: ADME, organism-based, Macaca fascicularis; design: dose 150 mg/kg, time 0 - last, route oral; settings: in vivo
[18] = Oral bioavailability in Sprague-Dawley rat at 10 mg/kg measured upto 24 hrs by LC/MS-MS analysis; assay type: ADME, organism-based; settings: in vivo
Method in brief: (§2)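 Pharmacokinetics were run with an IV dose of 1 mg/kg and a PO dose of 10 mg/kg. Parameters reported were AUClast, Cmax, CL, T1/2, Vss and %F.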

[19] = Metabolic stability in rat liver microsomes assessed as metabolic rate at 1 uM preincubated for 5 mins followed by NADPH addition and measured up to 30 mins by LC/MS-MS analysis; assay type: ADME, Microsome; settings: 0.5 h
[20] = Apparent permeability across basolateral to apical side in human Caco2 cells; assay type: ADME, cell-based; settings: Caco-2
[21] = AUClast in male cynomolgus monkey at 150 mg/kg, po; assay type: ADME, organism-based, Macaca fascicularis; design: dose 150 mg/kg, route oral, time 0 - last; settings: in vivo
[22] = AUClast in Sprague-Dawley rat at 1 mg/kg, iv measured upto 24 hrs by LC/MS-MS analysis; assay type: ADME, organism-based; design: dose 1 mg/kg, time < 24 hr, route intravenous; settings: in vivo
[23] = Unbound drug concentration in plasma of formalin-induced C57BL/6 mouse model of nociceptive pain at 3 mg/kg, po administered 30 mins before formalin stimulation and measured after 40 mins; assay type: ADME, organism-based; settings: in vivo
Method in brief: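 Mice were dosed orally at 3 mg/kg 30 min before formalin challenge. Nociceptive behaviour was scored at 0–5 min (phase I) and 10–40 min (phase II). Plasma was collected at the end of the study, and the unbound drug concentration was determined.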

[24] = Metabolic stability in dog liver microsomes assessed as metabolic rate at 1 uM preincubated for 5 mins followed by NADPH addition and measured up to 30 mins by LC/MS-MS analysis; assay type: ADME, Canis lupus familiaris, Microsome; settings: 0.5 h
[25] = Volume of distribution at steady state in Sprague-Dawley rat at 1 mg/kg, iv measured upto 24 hrs by LC/MS-MS analysis; assay type: ADME, organism-based; settings: in vivo, read-out: Vdss
[26] = Cmax in BALB/c mouse at 1 mg/kg, iv measured upto 24 hrs by LC/MS-MS analysis; assay type: ADME, organism-based; design: dose 1 mg/kg, route intravenous; settings: in vivo
[27] = Volume of distribution at steady state in BALB/c mouse at 1 mg/kg, iv measured upto 24 hrs by LC/MS-MS analysis; assay type: ADME, organism-based; settings: in vivo, read-out: Vdss; method in brief: as §2
[28] = Metabolic stability in human liver microsomes assessed as metabolic rate at 1 uM preincubated for 5 mins followed by NADPH addition and measured up to 30 mins by LC/MS-MS analysis; assay type: ADME, Microsome; settings: 0.5 h
[29] = Cmax in BALB/c mouse at 10 mg/kg, po measured upto 24 hrs by LC/MS-MS analysis; assay type: ADME, organism-based; design: dose 10 mg/kg, route oral; settings: in vivo
[30] = Oral bioavailability in BALB/c mouse at 10 mg/kg measured upto 24 hrs by LC/MS-MS analysis; assay type: ADME, organism-based; settings: in vivo; method in brief: as §2
[31] = Clearance in Sprague-Dawley rat at 1 mg/kg, iv measured upto 24 hrs by LC/MS-MS analysis; assay type: ADME, organism-based; settings: in vivo
[32] = AUClast in BALB/c mouse at 1 mg/kg, iv measured upto 24 hrs by LC/MS-MS analysis; assay type: ADME, organism-based; design: time < 24 hr, dose 1 mg/kg, route intravenous; settings: in vivo

Cn1nccc1-c1cc(C(F)(F)F)ccc1[C@H]1CCc2cc(S(=O)(=O)Nc3ncccn3)ccc21
Papp A→B [1]: 31.5 ×10⁻⁶ cm/s | Cmax [2]: 10.9 µM | Drug metabolism [3]: 0.03 nmol/min/mg | logD [4]: 2.4 | Drug metabolism [5]: 0.03 nmol/min/mg | concentration at 40 min [6]: 2.1 µM | half-life [7]: 2.8 h | Cmax [8]: 66 µM | Cmax [9]: 2.5 µM | AUC(0-t) at 24 h [10]: 46 µM·h | half-life [11]: 2.7 h | clearance [12]: 3.3 mL/min/kg | AUC(0-t) at 24 h [13]: 84 µM·h | Cmax [14]: 69 µM | Tmax [15]: 2 h | Tmax [16]: 1.5 h | AUC(0-t) [17]: 601 µM·h | bioavailability [18]: 58% | Drug metabolism [19]: 0.04 nmol/min/mg | Papp B→A [20]: 36.7 ×10⁻⁶ cm/s | AUC(0-t) [21]: 684 µM·h | AUC(0-t) at 24 h [22]: 7.9 µM·h | Cp(f) [23]: 0.343 µM | Drug metabolism [24]: 0.02 nmol/min/mg | Vd [25]: 1 L/kg | Cmax [26]: 2 µM | Vd [27]: 0.8 L/kg | Drug metabolism [28]: 0.03 nmol/min/mg | Cmax [29]: 18 µM | bioavailability [30]: 99% | clearance [31]: 4.9 mL/min/kg | AUC(0-t) at 24 h [32]: 8.5 µM·h
